Screening data (PubChem)
Apaf-1 inh: inhibitors of human Apaf-1 apoptosome, primary screen, biochemical, DEVD-Rh110 fluorescence, uHTS. 0.71% of 330,000 active. inhibition, % at 20 µM. AID 489030, 2010. reconstituted apoptosome caspase-3 activity. Apoptotic protease-activating factor 1 (Homo sapiens), O14727; active = inhibition of at least 40% at 20 µM;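 also: plate controls were DMSO wells for no effect and DEVD-CHO caspase inhibitor wells for full effect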
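Material: cell-free apoptosome with Apaf-1, procaspase-3 and caspase-9; Buffer or medium: Hepes pH 7.5 with detergent and BSA; Reagent: cytochrome c trigger plus (Z-DEVD)2-Rh110 caspase-3 substrate; Times: compound with Apaf-1, dATP, procaspase-3 30 min, then 50 min reaction, room temperature; Technique: Rh110 fluorescence intensity.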
CHOP UPR activ: activators of apoptotic CHOP UPR arm, primary screen, cell-based, CHO-CHOP luciferase reporter, luminescence, uHTS; AID 449763, 2010; UPR activation; percent of tunicamycin response over DMSO baseline; activation, % at 10 µM; 0.34% of 330,000 active;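 active = at 10 µM dose, activation of 40% or more, normalized to positive control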;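 also: 100% = tunicamycin at 10 µg/mL and 0% = DMSO alone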
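Assay system: CHO cells with stable CHOP pathway luciferase reporter; Buffer or medium: F12 plus 10% serum; Times: 16-18 h cell attachment, then 6 h compound exposure, 37 °C; Signal: luciferase luminescence; Read-out basis: percent activation relative to tunicamycin control; Control set: tunicamycin high control, DMSO low control.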
Mdm2-MdmX inh: inhibitors of human Mdm2-MdmX association, primary screen, cell-based, luminescence, split luciferase, SaOS-2, uHTS | inhibition, % at 8 µM | SaOS-2 split-luciferase Mdm2/MdmX complementation | Protein Mdm4 (Homo sapiens) + E3 ubiquitin-protein ligase Mdm2 (Homo sapiens), … | 3% of 330,000 active;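 active = inhibition of at least 50% at 8 µM in the primary screen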
XBP1 UPR activ: activators of adaptive XBP1 UPR arm, primary screen, cell-based, CHO-XBP1 luciferase reporter, luminescence, uHTS; IRE1-XBP1 UPR activation; percent of tunicamycin response, DMSO as zero; activation, % at 20 µM; 0.33% of 330,000 active;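 active = versus positive control, 20 µM dose yields 30% or more activation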;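 also: 100% = tunicamycin at 10 µg/mL and 0% = DMSO only wells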
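Material – CHO cell line with stable XBP1 luciferase reporter · Buffer or medium – F12 plus 10% FBS · Compound – single point, 20 µM final compound, 1% DMSO · Schedule – 16-18 h cell attachment at 37 °C, then 6 h compound exposure · Signal – Steady-Glo luminescence read · Benchmarks – high control tunicamycin 10 µg/mL final, low control DMSO vehicle only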
UBC13 inh: UBC13 polyubiquitin chain formation inhibitors, primary screen, biochemical, TR-FRET, uHTS; Ubiquitin-conjugating enzyme E2 N (Homo sapiens), P61088; inhibition, % at 20 µM; 0.47% of 330,000 active; in the data active = inhibition above about 45%, passing the limit was not always enough
Apaf-1 inh conf: Apaf-1 inhibitors, single-dose retest, confirmation, biochemical, fluorescence, DEVD-Rh110, 20 µM | shares compounds with Apaf-1 inh | reconstituted apoptosome, caspase-3 DEVD-Rh110 fluorescence | inhibition, % at 20 µM | 25% of 1,800 active;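 active = mean inhibition of at least 40% at 20 µM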;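 also: plate controls were DMSO wells for no effect and DEVD-CHO caspase inhibitor control wells for full effect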
Rh110 interf inh: Rh110 fluorescence interference by putative Apaf-1 inhibitors, confirmation, artefact control for Apaf-1 inhibitor project, biochemical, 20 µM; shares compounds with Apaf-1 inh; quenched caspase reaction; activation (fluorescence interference), % at 20 µM; 1,800 tested, under 10 active; AID 504615, 2011;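 active = signal rise of 40% or more at 20 µM, treated as a fluorescence artifact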
Apaf1 inh interf: fluorescence interference of Apaf-1 inhibitor hits, dose response, artefact control for Apaf-1 inhibitor project. shares compounds with Apaf-1 inh. fluorescence interference counterscreen, Apaf-1 assay format. IC50, µM. 460 tested, under 10 active; call rule not given here
An asterisk follows results filed as active; . = no result given. Rows were chosen to be rich in hits. Some 4.1% of all compounds tested hit in one or more screens of this group.

SMILES | Apaf-1 inh | CHOP UPR activ | Mdm2-MdmX inh | XBP1 UPR activ | UBC13 inh | Apaf-1 inh conf | Rh110 interf inh | others
Cc1onc(-c2ccccc2Cl)c1C(=O)NCc1ccc2c(c1)cc(C)n2C | 53* | 0 | -12 | -3 | 13 | 19 | 1
CCOc1cc(NCc2ccccc2)c2ncn(C(C)C)c2c1 | 42* | 0 | 11 | 0 | 20 | 54* | 7 | Apaf1 inh interf=>100
Nc1c(C(=O)NCCN2CCOCC2)c2nc3ccccc3nc2n1CCc1ccccc1F | 43* | 2 | 26 | 0 | -9 | 18 | 13
O=C(CSc1nc(=O)n2ccccc2n1)NCc1ccccc1Cl | 48* | 0 | -23 | -2 | -3 | -6 | -1
O=C(c1ccco1)N1CCN(C(=O)c2cn(-c3ccccc3)nc2-c2ccc(F)cc2)CC1 | 72* | 4 | -14 | 3 | 1 | 15 | 6
Nc1c(C(=O)NCc2ccc3c(c2)OCO3)c2nc3ccccc3nc2n1CCCN1CCOCC1 | 90* | 0 | 34 | 0 | 1 | 44* | 10 | Apaf1 inh interf=>100
CCCN(CCC)c1nc2ccccc2n2c(C)nnc12 | 19 | 2 | 9 | 3 | -9 | . | .
N#Cc1c(NC(=O)c2ccc(Br)o2)n(-c2ccccc2)c2nc3ccccc3nc12 | 96* | 0 | -6 | 2 | -28 | 87* | -3 | Apaf1 inh interf=>100
CC(=O)Nc1ccc(NC2=C/C(=N/S(=O)(=O)c3cccs3)c3ccccc3C2=O)cc1 | 90* | 2 | 22 | -4 | -79 | 94* | -5 | Apaf1 inh interf=>100
CCN(CC(=O)NCc1cccs1)C(=O)CCCOc1ccc(C(C)(C)C)cc1 | 42* | -1 | 7 | -2 | 10 | 34 | 11
CC1=NN(c2ccc(C)cc2C)C(=O)C1C(c1cccc(O)c1)C1C(=O)N(c2ccc(C)cc2C)N=C1C (stereo unspecified) | 85* | 4 | 12 | -1 | -30 | 27 | -2
Cn1c(SCC(=O)Nc2ccc3nc(SCC(=O)N4CCCC4)sc3c2)nnc1-c1ccccc1 | 66* | 1 | 29 | -3 | -10 | 12 | -2
CC1=CC(=C(C#N)c2nc3ccccc3s2)C=C(C)N1c1ccc(F)cc1 | 45* | 5 | -16 | 4 | -21 | 24 | 0
O=C(Cn1cnc2ccccc21)Nc1ccc(SC(F)F)cc1 | 12 | 0 | 15 | 1 | 8 | . | .
CCn1c(=O)cc(C(=O)OC)sc1=Nc1ccc(F)c(F)c1 | 3 | 8 | 19 | 6 | 15 | . | .
O=C(CSc1ccc(F)cc1)Nc1ccc(C2SCCS2)cc1 | -16 | 4 | -18 | 7 | 5 | . | .
CC(C)(C)C(=O)[C@@H]1[C@@H]2C(=O)N(C3CCCCC3)C(=O)[C@@H]2[C@H]2c3ccccc3C=CN12 | 64* | -1 | 1 | -3 | -16 | 60* | 4 | Apaf1 inh interf=>100
CCc1nc(C)cn1S(=O)(=O)c1cc(C)c(OC)c(C)c1C | -16 | 6 | -1 | -2 | 0 | . | .
O=C(Nc1ccc(N2CCCC2)cc1)C(Cl)c1ccccc1 (stereo unspecified) | 65* | 6 | -5 | -1 | -8 | 26 | 3
